For one assay, the target named is T1, Dihydrofolate reductase (Rattus norvegicus, UniProt Q920D2).
T1 sequence (Q920D2 whole entry): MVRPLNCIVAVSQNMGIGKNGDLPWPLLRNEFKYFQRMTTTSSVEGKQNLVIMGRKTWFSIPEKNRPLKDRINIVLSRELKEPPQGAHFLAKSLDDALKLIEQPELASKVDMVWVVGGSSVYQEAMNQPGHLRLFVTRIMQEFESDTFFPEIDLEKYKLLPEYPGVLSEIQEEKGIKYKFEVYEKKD
In words: Inhibitory activity against rat liver Dihydrofolate reductase. The note with it: read-out: I50.

Assay [1] has as its system HT-29. Nature of the assay: Growth inhibitory activity against human HT-29 cell line. In kind it is functional. The essentials: (§1)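 HCT-116 or HT29 colon cells in RPMI 1640 with L-glutamine and 10% heat-inactivated FBS, 37 °C, 5% CO2. Cells were plated at densities suited to the growth rate and allowed to attach 4–24 h. Drug from 10 mM DMSO stocks was then added and cells incubated 4 days. MTT readout: 4 h with MTT, formazan dissolved in DMSO:glycine buffer (4:1), A550. A time-zero plate gave the starting density. Values are GI50, mean of three experiments.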

Assay [2] has as its system HCT-116. Nature of the assay: Growth inhibitory activity against human HCT116 cell line in presence of Hypoxanthine thymidine(HT). It is filed as functional. In outline: (§2)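 Same 4-day MTT growth assay in HCT-116 or HT29 cells, with hypoxanthine 100 µM and thymidine 20 µM (final) added together with the drug. Hypoxanthine stock was in 10 mM NaOH and thymidine in water. Readout was A550 against a time-zero plate. GI50 is the mean of three experiments.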

Assay [3] deals with HCT-116. Nature of the assay: Growth inhibitory activity against human HCT116 cell line. In kind it is functional. The essentials:
as §1

Assay [4] deals with HT-29. In words: Growth inhibitory activity against human HT-29 cell line in presence of Hypoxanthine thymidine(HT). In kind it is functional. The essentials:
as §2

We go through 14 compounds from ChEMBL document CHEMBL1138668, “Structural studies on bioactive compounds. 39. Biological consequences of the structural modification of DHFR-inhibitory 2,4-diamino-6-(4-substituted benzylamino-3-nitrophenyl)-6-ethylpyrimidines ('benzoprims')” (J Med Chem, 2004).

With `CCc1nc(N)nc(N)c1-c1ccc2nn(-c3ccccc3)[n+]([O-])c2c1`, the IC50 on Dihydrofolate reductase worked out at 2.7 µM.
Turning to `CCc1nc(N)nc(N)c1-c1ccc2[nH]c(-c3ccc(F)cc3)[n+]([O-])c2c1`, the GI50 (usually the concentration that inhibits growth by half) in the assay on HT-29 [1] is 46 µM; with HCT-116 [2], 22 µM; in the assay with HCT-116 [3], 17 µM; in the assay on HT-29 [4], 39 µM.
With `Nc1ncc(-c2ccc(NCc3ccc(F)cc3)c([N+](=O)[O-])c2)cn1`, the GI50 in the assay with HT-29 [1] was found to be 41 µM; in the assay with HCT-116 [2] it was 47 µM; in the assay with HCT-116 [3], 48 µM; in the assay with HT-29 [4] it was 38 µM.
As for `CCc1nc(N)nc(N)c1-c1ccc(NCc2ccccc2OC)c([N+](=O)[O-])c1`, the GI50 was 1.5 µM in the assay with HT-29 [1], 7.5 µM in the assay with HCT-116 [2], 0.08 µM in the assay with HCT-116 [3] and 11.6 µM with HT-29 [4].
As to `Nc1ncc(-c2ccc(Cl)c([N+](=O)[O-])c2)cn1`, the GI50 in the assay on HT-29 [1], in the assay on HCT-116 [2], in the assay on HCT-116 [3] and in the assay on HT-29 [4] was greater than 50 µM in each case.
Turning to `Nc1nc(N)c2[nH]c(Cc3ccc(Cl)c(Cl)c3)nc2n1`, at Dihydrofolate reductase, the IC50 was 252 µM.
Take `COc1cc(NCc2ccc3nc(N)nc(N)c3c2C)cc(OC)c1OC` [TRIMETREXATE]: the GI50 in the assay with HT-29 [1] was 0.01 µM; in the assay with HCT-116 [2] it was 19 µM; in the assay with HCT-116 [3], 0.01 µM; with HT-29 [4], 21 µM.
`CCc1nc(N)nc(N)c1-c1ccc(Cl)c([N+](=O)[O-])c1`: the GI50 in the assay on HT-29 [1] was found to be 3.8 µM; in the assay on HCT-116 [2], 38 µM; in the assay with HCT-116 [3], 0.25 µM; in the assay on HT-29 [4], 40 µM.
Take `CCc1nc(N)nc(N)c1-c1ccc(NCc2ccc(Cl)c(Cl)c2)c([N+](=O)[O-])c1`: the IC50 at Dihydrofolate reductase came to 0.008 µM.
In the case of `CN(Cc1ccccc1)c1ccc(-c2cnc(N)nc2)cc1[N+](=O)[O-]`, the GI50 with HT-29 [1] was 14 µM; in the assay on HCT-116 [2], greater than 50 µM; in the assay with HCT-116 [3], greater than 50 µM; in the assay on HT-29 [4], 17 µM.
`CN(Cc1cnc2nc(N)nc(N)c2n1)c1ccc(C(=O)N[C@@H](CCC(=O)O)C(=O)O)cc1` [METHOTREXATE]: the GI50 with HT-29 [1] is 0.07 µM; in the assay with HCT-116 [2], greater than 50 µM; with HCT-116 [3] it was 0.01 µM; with HT-29 [4], greater than 50 µM.
With `CCc1nc(N)nc(N)c1-c1ccc2[nH]c(-c3ccc(Cl)cc3)[n+]([O-])c2c1`, the GI50 in the assay on HT-29 [1] was greater than 50 µM; in the assay on HCT-116 [2] it was 9 µM; in the assay on HCT-116 [3], 9 µM; with HT-29 [4], greater than 50 µM.
As for `CCc1nc(N)nc(N)c1-c1ccc(N(C)Cc2ccccc2)c([N+](=O)[O-])c1`, the GI50 is 0.48 µM in the assay on HT-29 [1], 7.4 µM with HCT-116 [2], 0.08 µM with HCT-116 [3] and 9.2 µM in the assay with HT-29 [4].
In the case of `Nc1ncc(-c2ccc(NCc3ccc(Cl)cc3)c([N+](=O)[O-])c2)cn1`, the GI50 in the assay with HT-29 [1] was 17 µM; in the assay on HCT-116 [2] it was 5 µM; in the assay on HCT-116 [3], 3 µM; in the assay with HT-29 [4], 25 µM.
